Calls of active or inactive are those of the source. The calls are words filed in the database; no cut-off is given here.
Assays:
[1] = tested on: Burkholderia multivorans; experiment: Potentiation of colistin-induced antibacterial activity against Burkholderia multivorans B10 assessed as colistin MIC at 50 uM incubated for 20 hrs by susceptibility testing (Rvb > 128 ug/ml); type: functional
Summary of the method: (§1)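 Colistin MIC by broth microdilution in cation-adjusted Mueller-Hinton broth, log-phase cells at final 5×10^5 cfu/mL. Two-fold colistin dilutions in duplicate with sulfonamide at final 0.05 mM (from 10 mM DMSO stock); 20 h at 37 °C. OD550 read. MIC taken as the lowest colistin level reducing growth ≥80% versus growth control. At least two replicates.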

[2] = tested on: Acinetobacter baumannii; experiment: Antimicrobial activity against Acinetobacter baumannii ATCC 15308 assessed as microbial growth inhibition at 50 uM incubated for 20 hrs by broth microdilution method; type: functional, organism-based
Summary of the method: (§2)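 Overnight cultures in cation-adjusted Mueller-Hinton broth, subcultured 1:100; log-phase cells at final 1×10^5 cfu/mL exposed to sulfonamide at final 0.05 mM (from 10 mM DMSO stock) for 20 h at 37 °C. OD550 read after shaking. Growth expressed as percent of 0.5% DMSO control wells. Screened at least twice.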

[3] = tested on: Escherichia coli; experiment: Antimicrobial activity against Escherichia coli ATCC 9637 assessed as microbial growth inhibition at 50 uM incubated for 20 hrs by broth microdilution method; type: functional, organism-based; summary of the method: as §2
[4] = tested on: Pseudomonas aeruginosa; experiment: Antimicrobial activity against Pseudomonas aeruginosa PAO1 assessed as microbial growth inhibition at 50 uM incubated for 20 hrs by broth microdilution method; type: functional, organism-based; summary of the method: as §2
[5] = tested on: Escherichia coli; experiment: Inhibition of biofilm formation in Escherichia coli ATCC 9637 at 0.05 mM incubated for 24 hrs by crystal violet method relative to control; type: functional; settings: ATCC 9637, 24 h
Summary of the method: (§3)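 Crystal violet assay in LB: log-phase bacteria at final 1×10^5 cfu/mL with sulfonamide at final 0.05 mM, 24 h at 37 °C. Biomass read at OD620, then wells washed, biofilm heat-fixed 65 °C 15 min, stained 0.1% crystal violet 15 min, dye eluted in 30% acetic acid, OD550 read. Neat DMSO control taken as 100%. Duplicates, at least two independent experiments; one-way ANOVA.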

[6] = tested on: Burkholderia multivorans; experiment: Inhibition of biofilm formation in Burkholderia multivorans B10 at 0.05 mM incubated for 24 hrs by crystal violet method relative to control; type: functional; settings: B10, 24 h; summary of the method: as §3
[7] = tested on: Pseudomonas aeruginosa; experiment: Inhibition of biofilm formation in Pseudomonas aeruginosa PAO1 at 0.05 mM incubated for 24 hrs by crystal violet method; type: functional, organism-based; summary of the method: as §3
[8] = tested on: Stenotrophomonas maltophilia; experiment: Inhibition of biofilm formation in Stenotrophomonas maltophilia K279a clinical isolate of rpf-1 subpopulation at 0.05 mM incubated for 24 hrs by crystal violet method; type: functional, organism-based; summary of the method: as §3
[9] = tested on: Acinetobacter baumannii; experiment: Potentiation of colistin-induced antibacterial activity against Acinetobacter baumannii ATCC 15308 assessed as colistin MIC at 50 uM incubated for 20 hrs by susceptibility testing (reference value: 0.25 to 0.5 ug/ml); type: functional; summary of the method: as §1
[10] = tested on: Escherichia coli; experiment: Potentiation of colistin-induced antibacterial activity against Escherichia coli ATCC 9637 assessed as colistin MIC at 50 uM incubated for 20 hrs by susceptibility testing (reference value: 0.125 to 0.25 ug/ml); type: functional; summary of the method: as §1
[11] = tested on: Burkholderia cepacia; experiment: Potentiation of colistin-induced antibacterial activity against Burkholderia cepacia R6193 assessed as colistin MIC at 50 uM incubated for 20 hrs by susceptibility testing (Rvb > 256 ug/ml); type: functional; summary of the method: as §1
[12] = tested on: Burkholderia cenocepacia; experiment: Potentiation of colistin-induced antibacterial activity against Burkholderia cenocepacia 289 assessed as colistin MIC at 50 uM incubated for 20 hrs by susceptibility testing (Rvb > 256 ug/ml); type: functional; summary of the method: as §1
[13] = tested on: Pseudomonas aeruginosa; experiment: Potentiation of colistin-induced antibacterial activity against Pseudomonas aeruginosa assessed as colistin MIC at 50 uM incubated for 20 hrs by susceptibility testing (reference value: 1 to 2 ug/ml); type: functional; summary of the method: as §1
[14] = tested on: Stenotrophomonas maltophilia; experiment: Potentiation of colistin-induced antibacterial activity against Stenotrophomonas maltophilia K279a assessed as colistin MIC at 50 uM incubated for 20 hrs by susceptibility testing (reference value: 2 to 8 ug/ml); type: functional; summary of the method: as §1
[15] = tested on: Acinetobacter baumannii; experiment: Inhibition of biofilm formation in Acinetobacter baumannii ATCC 15308 at 0.05 mM incubated for 24 hrs by crystal violet method relative to control; type: functional; settings: ATCC 15308, 24 h; summary of the method: as §3
[16] = tested on: Burkholderia cepacia; experiment: Inhibition of biofilm formation in Burkholderia cepacia R6193 clinical isolate at 0.05 mM incubated for 24 hrs by crystal violet method; type: functional, organism-based; summary of the method: as §3
[17] = tested on: Stenotrophomonas maltophilia; experiment: Antimicrobial activity against Stenotrophomonas maltophilia K279a assessed as microbial growth inhibition at 50 uM incubated for 20 hrs by broth microdilution method; type: functional, organism-based; summary of the method: as §2
[18] = tested on: Burkholderia multivorans; experiment: Antimicrobial activity against Burkholderia multivorans B10 assessed as microbial growth inhibition at 50 uM incubated for 20 hrs by broth microdilution method; type: functional, organism-based; summary of the method: as §2
[19] = Toxicity in Galleria mellonella larva assessed as larval survival at 50 uM
[20] = tested on: Stenotrophomonas maltophilia; experiment: Potentiation of colistin-induced antibacterial activity against Stenotrophomonas maltophilia K279a infected in Galleria mellonella larva at 50 uM; type: functional, organism-based
Summary of the method: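 Larvae 300–400 mg, at least 15 per group, infected in last proleg with 1×10^4 cfu S. maltophilia K279a in PBS. After 60 min at 37 °C, chilled 15 min on ice, then injected with 5 μL PBS holding colistin at final 0.5 μg/mL, sulfonamide at final 50 μM, or both; 0.5% DMSO vehicle control. Kept at 37 °C, survival scored every 24 h for Kaplan-Meier curves. At least two larval batches.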

[21] = Toxicity in Galleria mellonella larva assessed as larval survival at 50 uM in presence of colistin

Structure (SMILES)	MIC [1]	MIC [9]	MIC [10]	MIC [11]	MIC [12]	MIC [13]	MIC [14]	growth inhibition (GI) [2]	growth inhibition (GI) [3]	growth inhibition (GI) [4]	inhibition at 50 µM [5]	inhibition at 50 µM [6]	inhibition [7]	inhibition [8]	inhibition at 50 µM [15]	Activity [19]	further results
CCCCCCCCCc1ccccc1C(=O)NS(=O)(=O)c1ccc(Cl)cc1	> 128 mg/L	1 mg/L	1 mg/L	> 256 mg/L	> 256 mg/L	4 mg/L	2 mg/L	inactive	inactive	inactive	59%	47%	inactive	inactive	–	–	–
CCCCCCCCCc1ccccc1C(=O)NS(=O)(=O)c1ccc(Br)cc1	> 128 mg/L	2 mg/L	> 1 mg/L	> 256 mg/L	> 256 mg/L	8 mg/L	2 mg/L	inactive	inactive	inactive	> 59%	31%	inactive	inactive	8%	–	inhibition [16]: inactive
CCCCCCCCCc1ccccc1C(=O)NS(=O)(=O)c1ccc(I)cc1	> 128 mg/L	2 mg/L	> 1 mg/L	> 256 mg/L	> 256 mg/L	8 mg/L	4 mg/L	inactive	inactive	inactive	68%	35%	inactive	inactive	–	Non-Toxic	growth inhibition (GI) [17]: Active; growth inhibition (GI) [18]: Active
CCCCCCCCCc1ccccc1C(=O)NS(=O)(=O)c1ccc(F)cc1	> 128 mg/L	0.25 mg/L	0.5 mg/L	> 256 mg/L	> 256 mg/L	1 mg/L	0.5 mg/L	inactive	inactive	inactive	22%	27%	inactive	inactive	25%	–	–
CCCCCCCCCc1ccccc1C(=O)NS(=O)(=O)c1cccc(Br)c1	> 128 mg/L	1 mg/L	> 1 mg/L	> 256 mg/L	> 256 mg/L	4 mg/L	4 mg/L	inactive	inactive	inactive	63%	41%	inactive	inactive	1.5%	Non-Toxic	growth inhibition (GI) [17]: Active; inhibition [16]: inactive

More lines, main results first:

MIC [1]	MIC [9]	MIC [10]	MIC [11]	MIC [12]	MIC [13]	MIC [14]	Structure (SMILES)	growth inhibition (GI) [2]	growth inhibition (GI) [3]	growth inhibition (GI) [4]	inhibition at 50 µM [5]	inhibition at 50 µM [6]	inhibition [7]	inhibition [8]	inhibition at 50 µM [15]	Activity [19]	further results
> 128 mg/L	0.125 mg/L	0.125 mg/L	> 256 mg/L	> 256 mg/L	1 mg/L	0.5 mg/L	CCCCCCCCCc1ccccc1C(=O)NS(C)(=O)=O	inactive	inactive	inactive	–	–	inactive	inactive	–	Non-Toxic	–
> 128 mg/L	0.5 mg/L	0.5 mg/L	> 256 mg/L	> 256 mg/L	1 mg/L	0.5 mg/L	CCCCCCCCCc1ccccc1C(=O)NS(=O)(=O)c1ccccc1Br	inactive	inactive	inactive	43%	38%	inactive	inactive	30%	–	–
> 128 mg/L	0.25 mg/L	0.5 mg/L	> 256 mg/L	> 256 mg/L	1 mg/L	0.5 mg/L	CCCCCCCCCc1ccccc1C(=O)NS(=O)(=O)C(C)(C)C	inactive	inactive	inactive	–	> 35%	inactive	inactive	–	Non-Toxic	Activity [20]: Active; Activity [21]: Non-Toxic

Source: ChEMBL document CHEMBL5335788, “Synthesis and evaluation of aromatic BDSF bioisosteres on biofilm formation and colistin sensitivity in pathogenic bacteria” (Eur J Med Chem, 2023)
